# E coli WT exp = growth inhibitors of wild-type E. coli, primary screen, strain BW25113, expanded library, OD600 | growth inhibition, % at 100 µM | hit rate 0.15% among 98,000 | OD600 absorbance;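 active = growth inhibition above about 50% at one test dose, limit read from the data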;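 note: growth measured after 20 h incubation at 37 °C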
# Ecoli tolC = growth inhibitors of E. coli tolC mutant, primary screen, strain BW25113 ΔtolC::kan, 384-well; OD615; growth inhibition, % at 10 µM (by protocol); hit rate 2.2% among 65,000;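 active = growth inhibition at or above a cutoff equal to the mean over every tested compound plus 3 SD, cut at about 60% in these data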;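 note: growth measured after 20 h incubation at 37 °C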
#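 test system = E. coli BW25113 ΔtolC::kan bacteria | medium = LB with kanamycin 50 µg/mL | signal = OD at 615 nm | schedule = 37 °C, 20 h exposure | evaluation = % inhibition of E. coli growth | compound dosing = one dose of 10 µM final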
# PostGolgi ctrl = growth inhibition of yeast control strain, primary screen, counter-screen for post-Golgi transport modulator project; efflux-deficient yeast background strain, growth absorbance A615, 16 h; inhibition, % at 10 µM; hit rate 5% among 98,000
# PostGolgi yeast = phenotypic screen on post-Golgi transport, primary screen; post-Golgi transport phenotypic cell assay; inhibition, % at 10 µM; hit rate 0.9% among 98,000; AID 739, 2007;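 note: yeast cells grown in 1536-well plates; yeast grown about 18 h at 30C before absorbance read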
# Cav32 inh = Cav3.2 calcium influx blockers – cell-based, Fluo-4 calcium fluorescence, FDSS, MLSMR library, primary screen; Cav3.2-expressing cells; hits give low values; AID 449739, 2010; B-score at 10 µM; hit rate 4% among 100,000;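 active = single-dose well whose peak fluorescence ratio is a statistical outlier from its plate by either plate-standardised score or position-corrected B-score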
# * hit, by the source's call; · = no result given. This is a sample that favours compounds with a hit; in the whole collection about 8.4% have one here. Cut-off read from the data, not from the text of the source, unless noted: active = inhibition above about 30%; inactive = the rest.
SMILES,E coli WT exp,Ecoli tolC,PostGolgi ctrl,PostGolgi yeast,Cav32 inh
COc1ccc(S(=O)(=O)Nc2ccccc2SC)cc1C,0.0,20.2,36.1*,1.4,·
CO/N=C(/CS(=O)(=O)Cc1ccccc1Cl)c1ccc(Cl)cc1Cl,-6.0,·,32.8*,-1.2,-0.987
O=C(c1ccccc1)c1ccc(N2CCCC2)cc1,3.0,3.5,7.7,-2.3,2.15
COc1cccc(NC(=O)CSc2nccn2-c2cccc(OC)c2)c1,2.0,18.0,14.4,0.5,·
CCCCNC(=O)Nc1nnc(-c2ccc(Cl)cc2)o1,-11.0,·,19.4,-2.5,0.0289
Cc1ccc(CNc2oc(-c3ccco3)nc2S(=O)(=O)c2ccccc2)cc1,·,·,·,·,-4.73*
COc1ccc(O)c(-c2cc(-c3cccc(Br)c3)n[nH]2)c1,-8.0,3.9,74.3*,92.9*,·
CCCC(=O)Nc1ccc(Sc2ccc([N+](=O)[O-])cc2)cc1,1.0,·,25.9,-2.2,-1.84
COc1ccc(OC)c(CN2CCN(C(=O)c3cccc4ccccc34)CC2)c1,11.0,3.5,33.6*,2.8,0.19
CCOC(=O)C1=C(CS(=O)(=O)c2ccc(F)c(C)c2)NC(=O)NC1c1ccc(O)c(O)c1 (stereo not drawn),4.0,3.9,-3.3,-0.6,0.0837
CCN(CC)S(=O)(=O)c1cccc(-c2nnc(SCc3nnc(-c4cccs4)o3)n2N)c1,-3.0,6.3,6.3,-13.5,0.648
N#Cc1cccc(C(c2nnnn2C2CCCC2)N2CCCCCC2)c1 (stereo not drawn),-9.0,·,9.5,21.0,-4.24
CCc1ccc(Cn2nnc(C(=O)NCc3ccccc3OC)c2N)cc1,-7.0,4.1,-5.6,4.7,-7.14*
Cc1ccc(NS(=O)(=O)c2ccc(OCC(=O)N3CCOCC3)cc2)cc1,7.0,·,32.5*,1.9,0.341
Cc1nc2ccccc2c(=O)n1/N=C/c1cn(-c2ccccc2)nc1-c1cccs1,-13.0,-5.6,9.2,7.9,-4*
CC(=O)Nc1cc(C(C)(C)C)c(O)c(C(C)(C)C)c1,0.0,·,32.9*,-7.7,0.2
Nc1nc(Nc2cccc(F)c2)nc2ccccc12,63.0*,25.3,-2.6,-8.3,0.417
CCOC(=O)c1ccc(Oc2nc(N(C)C)nc(N(C)C)n2)cc1,-11.0,·,5.0,1.3,-2.42
CCc1cccc(NC(=O)C2CCCC2)c1,1.0,-1.8,10.3,-0.5,·
Cc1ccc(C(C(=O)NCc2ccco2)N(CCc2ccccc2)C(=O)Cn2nnc3ccccc32)o1 (stereo not drawn),1.0,6.9,-6.2,-3.4,-5.6*
CCOC(=O)C1CCN(C(=O)CCCCn2c(=O)[nH]c3ccccc3c2=O)CC1,1.0,-6.1,15.4,1.3,-0.202
CCN(CC)c1ccc(-c2nn3c(-c4cccnc4)nnc3s2)cc1,-7.0,18.2,39.2*,-14.0,·
Cc1ccc(C(=O)N/N=C/c2cc(C)n(-c3ccc(Br)cc3)c2C)cc1[N+](=O)[O-],-11.0,·,13.5,4.5,0.0321
Cc1nc(C(=O)NC2CCOCC2)sc1C1(C)CC(c2cccc([N+](=O)[O-])c2)=NO1 (stereo not drawn),·,·,·,·,-0.0928
Cn1c(=O)c2nc(Cl)n(Cc3ccc(Cl)cc3Cl)c2n(C)c1=O,·,-5.0,·,·,·
SMILES,E coli WT exp,Ecoli tolC,PostGolgi ctrl,PostGolgi yeast,Cav32 inh
Cc1ccc(C(C(=O)NCc2ccco2)N(C(=O)Cn2nnc3ccccc32)c2ccccc2)o1 (stereo not drawn),-3.0,3.2,-4.6,-5.4,·
CCn1cnc2c1c(=O)n(Cc1csc(-c3ccccc3)n1)c(=O)n2Cc1ccccc1,-4.0,31.9,47.6*,-1.8,-3.79
CC(C)=CCc1c(O)ccc(C(=O)Cc2ccccc2)c1O,4.0,·,34.0*,6.7,-0.74
Cc1ccc(NS(=O)(=O)c2cc(C(=O)N3CCN(C)CC3)ccc2C)cc1,3.0,-3.0,-3.6,-6.4,1.59
Cc1ccc(SCc2ccc(C(=O)NCc3ccncc3)cc2)cc1,-10.0,·,4.9,0.6,-0.189
O=C(c1ccc(Cl)cc1)N1CCC(O)(CSc2ccc(Cl)cc2Cl)CC1,-7.0,·,93.5*,14.9,-2.1
CCc1cc(-c2[nH]ncc2-c2ccc3c(c2)OCO3)c(O)cc1O,·,100.0*,·,·,·
O=C(Cc1cccs1)N(Cc1ccco1)C1(C(=O)NC2CCCCC2)CCCCC1,1.0,·,25.4,-15.9,-7.14*
COc1cccc(CNC(=O)c2cc3oc4ccccc4c3n2C)c1OC,-6.0,-2.0,10.1,7.6,0.298
Cc1ccc(-c2noc(CN(C(=O)CCCCCN3C(=O)c4ccccc4C3=O)C(C)C)n2)cc1,-16.0,45.7,24.2,-3.6,-4.85*
Cc1cccc(N2CCN(C(=O)c3cc4n(n3)C(C(F)(F)F)CC(c3ccco3)N4)CC2)c1C (stereo not drawn),-6.0,73.5*,23.8,4.3,0.19
O=C(Nc1ccccc1Cl)c1cc(S(=O)(=O)N2CCOCC2)cs1,-1.0,·,31.3*,1.0,0.0202
Cn1c(CNc2cccc(Cl)c2)nnc1SCC(=O)OC1CCCCC1,7.0,30.6,19.0,1.7,-8.54*
OCC(O)CN1CCN(c2ccccc2)CC1 (stereo not drawn),·,9.8,·,·,0.661
O=C(CCCOc1ccc(Cl)cc1)NCC1CCCO1 (stereo not drawn),5.0,·,-8.8,-10.9,0.175
CCOC(=O)N1CCN(c2c(F)cc3[nH]c(=S)[nH]c3c2Br)CC1,3.0,29.6,33.1*,0.6,-0.117
O=C(CCCn1c(=O)[nH]c2ccsc2c1=O)NCc1cccs1,7.0,-6.1,-0.3,16.2,0.195
CCCCCCNCc1ccc(Br)cc1,10.0,·,1.8,-1.0,0.589
CCCNC(=S)Nc1ccc(Nc2ccccc2)cc1,19.0,·,-0.9,19.4,-1.16
CCOC(=O)C1=C(CC)Nc2ccccc2N=C1NC(=O)Cn1cnc2ccccc2c1=O,-15.0,-5.4,5.4,-1.4,1.04
COC(=O)C1=C(C(=O)c2ccc(C)cc2)C(c2ccc(OC)c(OC)c2)n2nnnc2N1 (stereo not drawn),-5.0,-5.8,1.3,-1.5,1.55
Cc1cccc(-c2noc(CN(C(=O)C(c3ccccc3)c3ccccc3)C(C)C)n2)c1,-20.0,·,22.9,6.6,-6.72*
C/C(N)=C(/C#N)C(=O)CSc1nc2cc(Cl)ccc2s1,-2.0,20.7,44.3*,-12.3,-1.17
O=C(CN1C(=O)COc2ccccc21)NCc1ccccn1,7.0,·,1.5,5.6,0.86
O=C(c1cc(Cl)ccc1Cl)N1CCN(c2ccccn2)CC1,4.0,2.6,-8.6,7.1,0.0159
SMILES,E coli WT exp,Ecoli tolC,PostGolgi ctrl,PostGolgi yeast,Cav32 inh
COc1ccc(C2C=C(c3ccc(C)cc3)Nc3ncnn32)cc1 (stereo not drawn),0.0,6.0,6.9,0.6,·
CN(Cc1ccccc1)c1nc(N)c([N+](=O)[O-])c(Nc2cccc(F)c2)n1,-6.0,·,26.6,21.8,-0.511
O=C(CC(c1ccccc1)c1ccccc1)OCn1nnc2ccccc2c1=O,-23.0,·,27.0,5.1,-4.94*
O=C(CSc1nnc(CNc2ccc(F)cc2)n1Cc1ccccc1)NCc1ccccc1,·,·,·,·,-3.83
O=C(NNC(=S)NC(=O)c1ccccc1[N+](=O)[O-])c1ccccc1,·,·,·,·,-3.7
CCCNC(=O)c1onc(CSc2ccncc2)c1C(=O)NCCC,·,·,·,·,-0.0627
CN1C(=O)/C(=C/c2cn(CC(=O)N3CCCCC3)c3ccccc23)c2ccccc21,-16.0,·,52.0*,0.2,-1.37
N#C/C(=C\c1ccc[nH]1)Sc1nc2ccccc2s1,12.0,100.0*,15.9,10.6,-1.32

# Compound activity (PubChem BioAssay)
